High-throughput results from PubChem.
Only a selection was taken, and hits are over-represented in it overall.
A1 apoptosis 2: A1 inhibitors via caspase activation, primary screen, cell-based, luminescence, HTS, two replicates; MEF A1-2A-BIM cells, caspase-Glo luminescence, 3 h; percent of clofoctol response, DMSO zero; caspase activation, % (no concentration beside the values); 24,000 tested, under 10 active; AID 2465, 2010; in the data active = caspase activation above about 5.9%; inconclusive = no clear call, values can overlap the other calls; inactive = below about 2.2%
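Material: mouse embryonic fibroblasts co-expressing A1 and BIM (A1-2A-BIM), primed for A1 dependence / Quantity: 2500 cells/well / Buffer or medium: RPMI-1640 growth medium with 10% FBS / Doses: 50 nL compound per well, pinned / Schedule: 3 h compound exposure at 37 °C / Signal: Caspase-Glo luminescence (DEVD substrate) / Measure: Caspase-3/7 activation, seen as rise in luminescence signal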
INS-1E ATP HTS: protection of INS-1E cells from cytokine death, primary screen, ATP luminescence, single point. INS-1E cytokine-induced death, 48 h; normalised: neutral wells 0, positive control 100. protection from cytokine-induced ATP loss, % at 10 µM. 20,000 compounds, 0.1% hits. AID 488910, 2010;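 active = mean replicate protection from cytokine-induced ATP loss at least 50% and at least 75% of replicates each reaching 50%; inconclusive = meets only one of the two criteria, mean or replicate share; inactive = fails both the mean and replicate share criteria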
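assay system = INS-1E rat insulinoma cells | amount = 8000 cells per well | medium = phenol-red-free RPMI with 5% fetal bovine serum | doses = one compound concentration, pin transfer | timing = 48 h cytokine plus compound treatment, 10 min reagent incubation | also added = IL-1β, TNF-α and IFN-γ cytokine mix | signal = CellTiter-Glo luminescence measuring cellular ATP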
T cruzi HTS: inhibitors of intracellular Trypanosoma cruzi, primary screen, cell-based, plate reader, single point, set 2 | intracellular Trypanosoma cruzi in host cells | activity score (inhibition), % at 5.01 µM | 22,000 compounds, 4.9% hits | AID 651903, 2012; in the data active = activity score above about 55%; inconclusive = no clear call, values can overlap the other calls;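 also: parasites and compound incubated about four days before reading; 0% = median of neutral control wells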
An asterisk follows results filed as active; ? = inconclusive; . = no result shown.

SMILES	A1 apoptosis 2	INS-1E ATP HTS	T cruzi HTS
C[C@@H]1CCCCO[C@@H](CN(C)Cc2ccc(C(F)(F)F)cc2)[C@@H](C)CN([C@H](C)CO)C(=O)c2cc(NS(=O)(=O)c3ccc(F)cc3)ccc2O1	.	-62.8	64.2*
C[C@H](CO)N1C[C@H](C)[C@H](CN(C)Cc2ccc3c(c2)OCO3)Oc2ccc(NC(=O)NC3CCCCC3)cc2C1=O	0.2	.	56.2*
C[C@@H]1CN([C@H](C)CO)C(=O)c2cc(NC(=O)Nc3cccc4ccccc34)ccc2O[C@H]1CN(C)Cc1ccc(Cl)c(Cl)c1	-1.5	-34.1	58.0*
C[C@H](CO)N1C[C@H](C)[C@@H](CN(C)Cc2ccc(Oc3ccccc3)cc2)Oc2ccc(NC(=O)Nc3cccc4ccccc34)cc2CC1=O	-0.6	.	.
C[C@@H]1CCCCO[C@@H](CN(C)Cc2ccc(Cl)c(Cl)c2)[C@@H](C)CN([C@H](C)CO)C(=O)c2cc(NC(=O)Cc3ccccc3)ccc2O1	0.0	-44.8	64.0*
C[C@H](CO)N1C[C@H](C)[C@H](CN(C)Cc2ccc(-c3ccccc3)cc2)Oc2c(NC(=O)c3ccc(-c4nccs4)cc3)cccc2C1=O	-0.8	-46.2	51.9
COC(=O)CCCCCCC(=O)N/N=C/C[C@H](C)CCC=C(C)C	-0.1	-6.4	6.3
COc1ccc(/C=N/NC(=O)c2ccccn2)cc1Br	-4.9	-3.4	0.3
COc1ccc(S(=O)(=O)N(C)C[C@@H]2Oc3ccc(NC(=O)c4ccncc4)cc3C(=O)N([C@H](C)CO)C[C@@H]2C)cc1	-1.9	-2.2	-4.8
C[C@@H]1CN([C@H](C)CO)C(=O)CCCn2nncc2CO[C@@H]1CN(C)Cc1ccc(-c2ccccc2)cc1	.	.	60.0*
C[C@H]1CN([C@@H](C)CO)C(=O)c2cc(NS(=O)(=O)c3ccc(Cl)cc3)ccc2O[C@H]1CN(C)Cc1ccc(Cl)c(Cl)c1	0.4	.	.
O=C(NO)c1ccc(C(=O)N/N=C/c2ccc(O)c(F)c2)cc1	.	8.7	-7.7
C[C@H]1CN([C@@H](C)CO)C(=O)c2cc(NC(=O)Nc3ccc(C(F)(F)F)cc3)ccc2O[C@H]1CN(C)Cc1ccc(C(F)(F)F)cc1	-0.4	-14.4	?
O=C(CCCCC(=O)N/N=C/c1ccccc1C(=O)O)NO	.	9.2	-19.2
C[C@@H]1CCCCO[C@@H](CN(C)Cc2ccc(Cl)c(Cl)c2)[C@@H](C)CN([C@H](C)CO)C(=O)c2cc(NC(=O)c3ccccc3)ccc2O1	-1.1	-43.1	65.3*
C[C@@H]1CN([C@@H](C)CO)C(=O)c2cc(NS(=O)(=O)c3ccc(Cl)cc3)ccc2O[C@@H]1CN(C)Cc1ccc(Cl)c(Cl)c1	0.2	-14.7	57.9*
O=C(N/N=C/c1ccc(Br)o1)c1ccccn1	-3.5	-7.3	22.8
C[C@@H]1CN([C@H](C)CO)C(=O)Cc2cc(NS(=O)(=O)c3ccccc3)ccc2O[C@@H]1CN(C)Cc1ccc(C(=O)Nc2ccccc2N)cc1	-0.2	1.3	58.1*
O=C(CCCCCCC(=O)Nc1ccccc1O)N/N=C/c1ccc(Br)o1	-0.9	16.9	-17.8
C[C@@H]1CN([C@@H](C)CO)C(=O)c2cc(NC(=O)Nc3ccc4c(c3)OCO4)ccc2O[C@@H](C)CCCCO[C@H]1CN(C)CC1CCCCC1	0.9	.	.
COC(=O)C1=C/c2ccccc2C(C2CC2)N(C)/C=C\1C(=O)OC (stereo not given)	0.4	.	.
C[C@H](CO)N1C[C@H](C)[C@H](CN(C)Cc2ccccc2)Oc2ccc(NC(=O)Nc3cccc4ccccc34)cc2CC1=O	.	-10.5	40.1
C[C@@H]1CN([C@H](C)CO)C(=O)CCCn2nncc2CO[C@@H]1CN(C)S(=O)(=O)c1ccc(Oc2ccccc2)cc1	1.2	-1.8	25.5
COc1ccc(CN(C)C[C@@H]2Oc3ccc(NS(=O)(=O)c4ccc(OC)cc4)cc3CC(=O)N([C@@H](C)CO)C[C@H]2C)cc1	-1.0	.	.
C[C@@H]1CN([C@H](C)CO)C(=O)Cc2cc(NC(=O)Nc3ccc(C(F)(F)F)cc3)ccc2O[C@@H]1CN(C)Cc1ccc2c(c1)OCO2	-0.1	-59.0	62.0*
SMILES	A1 apoptosis 2	INS-1E ATP HTS	T cruzi HTS
C[C@H]1CCCCO[C@H](CN(C)C(=O)Nc2ccc(C(F)(F)F)cc2)[C@@H](C)CN([C@@H](C)CO)C(=O)c2cc(NC(=O)NC3CCCCC3)ccc2O1	1.8	.	.
C[C@@H]1CN([C@H](C)CO)C(=O)c2cc(NC(=O)C3CCCCC3)ccc2O[C@@H](C)CCCCO[C@H]1CN(C)Cc1ccc(Cl)c(Cl)c1	-1.3	.	.
C[C@@H]1CN([C@H](C)CO)C(=O)c2cccc(NC(=O)Nc3cccc4ccccc34)c2O[C@@H]1CN(C)Cc1ccc(Cl)c(Cl)c1	-0.5	-19.5	11.7
C[C@H](CO)N1C[C@H](C)[C@H](CN(C)CC2CCCCC2)Oc2ccc(NC(=O)Nc3cccc4ccccc34)cc2CC1=O	.	3.7	61.0*
O=C(O)c1ccc(/C=N/NC(=O)c2cccc(C(=O)NO)c2)cc1	0.2	0.3	-3.4
C[C@H](CO)N1C[C@H](C)[C@H](CN(C)C(=O)Nc2ccc3c(c2)OCO3)Oc2ncc(C#Cc3ccccc3)cc2C1=O	1.2	.	69.2*
NNC(=O)c1ccc(COc2cc(Cl)ccc2Cl)o1	.	.	8.9
C[C@@H]1CCCCO[C@@H](CN(C)Cc2ccc(Cl)c(Cl)c2)[C@@H](C)CN([C@H](C)CO)C(=O)c2cc(NC(=O)NC3CCCCC3)ccc2O1	1.1	-15.6	66.0*
O=C(O)c1ccc(/C=N/NC(=O)c2ccccn2)cc1	.	4.7	-18.2
C[C@@H]1CCCCO[C@H](CN(C)Cc2ccc(Cl)c(Cl)c2)[C@@H](C)CN([C@@H](C)CO)C(=O)c2cc(NC(=O)c3ccccc3)ccc2O1	0.2	.	.
O=C(CCCCCCC(=O)Nc1ccccc1O)N/N=C/c1c(O)ccc2ccccc12	.	6.7	37.6
CCO[C@@H]1OC(C(=O)N2CCN(Cc3ccccc3)CC2)=C[C@H](C(C)(C)C)[C@H]1CCCO	-0.5	.	.
C[C@@H]1CCCCO[C@H](CN(C)C(=O)Nc2ccccc2)[C@@H](C)CN([C@H](C)CO)C(=O)c2cc(NC(=O)Nc3ccc(C(F)(F)F)cc3)ccc2O1	.	-44.1	70.2*
C[C@@H]1CCCCO[C@H](CN(C)Cc2ccc(Cl)c(Cl)c2)[C@@H](C)CN([C@H](C)CO)C(=O)c2cc(NC(=O)Nc3ccc4c(c3)OCO4)ccc2O1	.	-26.3	68.6*
